Assay results taken from ChEMBL document CHEMBL1143161, “Non-charged thiamine analogs as inhibitors of enzyme transketolase” (Bioorg Med Chem Lett, 2008).

Key:
Transketolase [1] = molecular target: T1, Transketolase (Homo sapiens, UniProt P29401); assay: Inhibition of apo-transketolase
T1 sequence (P29401 whole entry): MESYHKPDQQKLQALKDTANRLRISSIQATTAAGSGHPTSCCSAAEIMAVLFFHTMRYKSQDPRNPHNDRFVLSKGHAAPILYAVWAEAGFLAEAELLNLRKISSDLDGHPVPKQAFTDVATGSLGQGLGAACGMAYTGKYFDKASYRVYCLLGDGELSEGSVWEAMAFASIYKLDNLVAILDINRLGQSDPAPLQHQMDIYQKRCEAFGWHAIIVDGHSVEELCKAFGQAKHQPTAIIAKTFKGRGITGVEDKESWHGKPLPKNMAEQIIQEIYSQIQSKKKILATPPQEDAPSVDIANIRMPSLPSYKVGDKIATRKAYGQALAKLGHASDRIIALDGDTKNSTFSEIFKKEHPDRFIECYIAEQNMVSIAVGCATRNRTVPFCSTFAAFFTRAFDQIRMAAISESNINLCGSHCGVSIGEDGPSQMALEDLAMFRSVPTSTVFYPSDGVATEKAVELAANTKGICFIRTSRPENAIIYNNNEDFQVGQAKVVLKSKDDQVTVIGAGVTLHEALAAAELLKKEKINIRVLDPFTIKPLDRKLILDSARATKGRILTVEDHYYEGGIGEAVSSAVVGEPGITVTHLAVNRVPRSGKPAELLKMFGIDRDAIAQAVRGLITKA

Transketolase [2] = molecular target: T1, Transketolase; assay: Inhibition of transketolase in human HCT116 cells; assay type: cell-based, HCT-116
How it was run: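 Cellular TK assay in human colon cancer HCT-116 cells, run in triplicate. EC50 reported as the average, with data within 4-fold of the mean.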

Transketolase [3] = molecular target: T1, Transketolase; assay: Inhibition of apo-transketolase by coupled TPPK/Apo-TK enzymatic assay
How it was run: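 Each compound was first checked for pyrophosphorylation by TPPK, with thiamine as the control substrate; pyrophosphorylation was scored relative to thiamine. Compounds were then tested for competition with TPP in inhibiting TK activity. Kd is the average of at least three experiments, with data within 2-fold of the mean.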

| Compound | Kd (Transketolase [1]) | EC50 (Transketolase [2]) | Kd (Transketolase [3]) |
| --- | --- | --- | --- |
| CC(=O)Nc1ncc(Cc2csc(CCO)c2C)c(N)n1 | 1.1 µM | 6.3 µM | 0.003 µM |
| Cc1ncc(Cc2csc(CCO)c2C)c(N)n1 [3-DEAZATHIAMINE] | 18 µM | 1.2 µM | 0.012 µM |
| Cc1c(Cc2cnc(-c3ccccc3)nc2N)csc1CCO | > 500 µM | > 10 µM | 0.23 µM |
| Cc1c(Cc2cnc(C3CC3)nc2N)csc1CCO | > 500 µM | 0.66 µM | 0.06 µM |
| Cc1ncc(Cc2nn(C)c(CCO)c2C)c(N)n1 |  | 4.7 µM |  |
| Cc1ncc(Cc2[nH]nc(CCO)c2C)c(N)n1 |  | 17 µM |  |
| Cc1c(Cc2cnc(N)nc2N)csc1CCO | 2.2 µM | 8.5 µM |  |
| Cc1c(Cc2cnc(C(F)(F)F)nc2N)csc1CCO |  | 25 µM | 0.063 µM |
| Cc1ncc(C[n+]2csc(CCO)c2C)c(N)n1 [THIAMINE ION] | 6800 µM |  |  |
| Cc1ncc(Cn2c(C)c(CCO)sc2=O)c(N)n1 [THIAMINE THIAZOLONE] | 34 µM | 2.71 µM |  |
| Cc1c(Cc2cncnc2N)csc1CCO | > 100 µM | 52 µM |  |
| Cc1ncc(Cn2c(C)c(CCO[P@@](=O)(O)OP(=O)(O)O)sc2=O)c(N)n1 | 0.016 µM |  |  |
| Cc1ccc(Cn2c(C)c(CCO)sc2=O)c(N)n1 | > 500 µM | 3.24 µM |  |
| Cc1ncc(Cc2c(C)c(CCO)nn2C)c(N)n1 |  | 1.1 µM |  |
| Cc1c(Cc2cnc(C(C)C)nc2N)csc1CCO | > 500 µM | 2.6 µM | 0.064 µM |
